Experiments:
factor Xa = factor Xa (Homo sapiens, UniProt P00742); assay: Determination of kcat/Km, cleavage by factor Xa; format: biochemical; conditions: for kcat/Km for factor Xa: 150 mM NaCl, 20 mM Tris pH 7.5, 2 mM CaCl2, 1% BSA, 37°C, Cy5 fluorescence
plasmin = plasmin (Homo sapiens, UniProt P00747); assay: Determination of kcat/Km, cleavage by plasmin; format: biochemical; conditions: for selectivity for thrombin over plasmin (ratio of kcat/Km): kcat/Km thrombin versus plasmin
thrombin [1] = biological target: T1, thrombin (Homo sapiens, UniProt P00734); assay: Determination of kcat/Km, cleavage by thrombin; format: biochemical; conditions: PPRSFL replaced with norleucine-TPRSFL
[2] = biological target: thrombin activity in developing blood clots (Mus musculus, UniProt P19221); assay: Tail-clip model, ratiometric Cy5/Cy7 imaging of developing blood clots; format: in vivo; conditions: mouse tail clot
[3] = test system: pro-coagulation enzymes (thrombin, plasmin, factor Xa); format: biochemical; conditions: 1 µM RACPP, 50 nM enzyme, 37°C; tricine gel, Cy5/Cy7 ratio image
Outline: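 Each ratiometric probe was incubated separately with purified enzyme for set times. Cleavage products were separated on tricine-SDS polyacrylamide gels. Gels were imaged multispectrally with 620 nm excitation, collecting Cy5 (660–720 nm) and Cy7 (760–830 nm) emission. Cy5 images were divided by Cy7 images and pseudocoloured from blue (ratio minimum) to red (ratio maximum).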

MMP-9 = MMP-9 (Homo sapiens, UniProt P14780); assay: Addition of purified MMP-9 to developing blood pools of injected mice; format: in vivo, mouse; conditions: blood pool of injected mice; MMP-9 1 µl of 1.5 µM, 10 minutes
thrombin [4] = biological target: T1, thrombin; format: biochemical; conditions: probe diluted in mouse plasma
Outline: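 Probe construction: Cy5 sits on the polycationic domain and the Cy7 acceptor on the polyanionic domain, joined by a thrombin-cleavable linker, so the intact probe undergoes FRET. Emission spectra were recorded in mouse plasma in a cuvette spectrofluorometer before and after adding purified thrombin. Cy5 emission peaks near 670 nm and Cy7 re-emission near 780 nm.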

Sequence of plasmin (P00747 97-580 limits assumed, species assumed): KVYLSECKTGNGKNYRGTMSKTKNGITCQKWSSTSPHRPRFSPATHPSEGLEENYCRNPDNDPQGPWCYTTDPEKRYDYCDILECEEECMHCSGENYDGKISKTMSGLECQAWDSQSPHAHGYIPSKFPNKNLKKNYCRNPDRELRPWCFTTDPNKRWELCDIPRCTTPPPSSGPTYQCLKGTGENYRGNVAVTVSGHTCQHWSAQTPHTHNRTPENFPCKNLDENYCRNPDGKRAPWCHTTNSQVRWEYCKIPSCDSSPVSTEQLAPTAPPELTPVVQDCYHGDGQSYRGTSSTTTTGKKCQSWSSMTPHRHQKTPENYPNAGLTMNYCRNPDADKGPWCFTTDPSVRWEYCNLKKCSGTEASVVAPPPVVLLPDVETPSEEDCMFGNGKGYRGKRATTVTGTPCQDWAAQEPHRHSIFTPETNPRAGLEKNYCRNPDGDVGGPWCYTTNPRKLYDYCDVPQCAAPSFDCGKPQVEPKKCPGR
Sequence of plasmin (P00747 581-810 limits assumed, species assumed): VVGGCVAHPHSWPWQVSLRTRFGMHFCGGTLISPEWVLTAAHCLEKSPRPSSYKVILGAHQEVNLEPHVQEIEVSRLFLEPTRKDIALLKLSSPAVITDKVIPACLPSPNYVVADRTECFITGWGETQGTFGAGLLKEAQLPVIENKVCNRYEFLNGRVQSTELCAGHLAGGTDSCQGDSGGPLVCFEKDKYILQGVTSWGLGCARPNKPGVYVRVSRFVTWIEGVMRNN
Sequence of factor Xa (P00742 41-179 limits assumed): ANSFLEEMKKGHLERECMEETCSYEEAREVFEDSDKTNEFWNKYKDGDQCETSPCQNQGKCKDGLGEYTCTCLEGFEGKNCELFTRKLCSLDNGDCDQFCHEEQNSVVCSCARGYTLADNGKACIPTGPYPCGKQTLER
Sequence of factor Xa (P00742 235-488 limits assumed): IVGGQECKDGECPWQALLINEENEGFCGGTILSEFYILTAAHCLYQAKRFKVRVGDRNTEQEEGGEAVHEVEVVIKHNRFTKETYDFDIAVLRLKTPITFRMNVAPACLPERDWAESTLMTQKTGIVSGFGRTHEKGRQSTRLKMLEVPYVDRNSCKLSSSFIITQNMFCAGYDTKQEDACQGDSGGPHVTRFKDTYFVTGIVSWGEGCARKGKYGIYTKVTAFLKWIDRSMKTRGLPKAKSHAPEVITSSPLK
Sequence of MMP-9 (P14780 107-707): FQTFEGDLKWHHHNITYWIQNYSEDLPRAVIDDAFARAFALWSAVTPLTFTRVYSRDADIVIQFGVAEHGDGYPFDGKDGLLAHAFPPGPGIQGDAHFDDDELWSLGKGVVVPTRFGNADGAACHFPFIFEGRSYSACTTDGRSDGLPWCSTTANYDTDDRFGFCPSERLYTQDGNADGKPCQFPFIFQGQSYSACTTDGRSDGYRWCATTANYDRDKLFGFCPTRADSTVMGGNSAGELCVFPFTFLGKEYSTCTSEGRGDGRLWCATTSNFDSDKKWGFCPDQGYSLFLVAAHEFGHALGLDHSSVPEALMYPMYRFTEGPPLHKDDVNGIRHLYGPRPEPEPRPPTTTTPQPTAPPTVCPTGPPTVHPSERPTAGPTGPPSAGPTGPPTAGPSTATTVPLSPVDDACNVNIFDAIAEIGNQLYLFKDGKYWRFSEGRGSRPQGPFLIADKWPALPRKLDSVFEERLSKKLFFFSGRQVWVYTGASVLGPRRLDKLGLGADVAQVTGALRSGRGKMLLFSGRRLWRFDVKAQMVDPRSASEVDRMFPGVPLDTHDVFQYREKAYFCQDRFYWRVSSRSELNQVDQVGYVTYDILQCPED

With “Cy7-NH-e9-c(S-Peg12)oDPRSFL-r9-c(Cy5)-CONH2 [RACPPDPRSFL]” the “kcat/Km for factor Xa” value (factor Xa) was 6200 M⁻¹ s⁻¹, the “selectivity for thrombin over factor Xa (ratio of kcat/Km)” value (factor Xa; kcat/Km thrombin versus factor Xa) was “less than 2 fold” and the kcat/Km for plasmin (plasmin; 150 mM NaCl, 20 mM Tris pH 7.5, 2 mM CaCl2, 1% BSA, 37°C, Cy5 fluorescence) was 10000 M⁻¹ s⁻¹. For the same substance, the “selectivity for thrombin over plasmin (ratio of kcat/Km)” value (plasmin) was “less than 2 fold”.

For “Cy7-NH-e9-c(S-Peg12)oNLeTPRSFL-r9-c(Cy5)-CONH2 [RACPPNleTPRSFL]”, the “acceleration of thrombin cleavage relative to RACPPPPRSFL” value (thrombin [1]) was “approximately 90 fold”, the “selectivity for thrombin over plasmin (ratio of kcat/Km)” value (plasmin) was 52.5 fold and the “Cy5/Cy7 ratio at 15 minutes post injury” value ([2]; 10 nmol) was 7.2. For the same substance, the “change of Cy5/Cy7 ratio at 15 minutes post injury” value ([2]; 10 nmol) was “tenfold”, the “Cy5/Cy7 ratio at one minute post injury” value ([2]; 10 nmol, n = 3, mean (±SD)) was 0.75(±0.11) and the “Cy5/Cy7 ratio at five minutes post injury” value ([2]; 10 nmol, n = 3, p = 0.01 vs one minute) was 3.1(±0.45).

In the case of “Cy7-NH-e9-c(S-Peg12)oPLGC(Me)AG-r9-c(Cy5)-CONH2 [RACPPPLGC(Me)AG]”, the “cleavage by thrombin, plasmin, factor Xa on SDS-PAGE (selectivity)” value [3] is reported as “not cleaved by any of the pro-coagulation enzymes”, the “ratiometric contrast after local addition of purified MMP-9” value (MMP-9) is reported as “spectacular local ratiometric contrast” and the “Cy5/Cy7 emission ratio at the wound site over 40 minutes of clotting” value ([2]; 10 nmol control probe) is reported as “low and stable”.

In the case of “Cy7-NH-e9-c(S-Peg12)oPPRSFL-r9-c(Cy5)-CONH2 [RACPPPPRSFL]”, the “kcat/Km for factor Xa” value (factor Xa) is reported as “no detectable activity”, the “selectivity for thrombin over plasmin (ratio of kcat/Km)” value (plasmin) is reported as 14.3 fold and the “cleavage by thrombin, plasmin, factor Xa on SDS-PAGE (selectivity)” value [3] is reported as “selective for thrombin”. For the same substance, the “change in Cy5/Cy7 ratio from one to five minutes post injury” value ([2]; 10 nmol) was “no significant change”, the “time post injury at which a Cy5/Cy7 ratio increase was detectable” value ([2]; 10 nmol probe) was 10 min and the “change in the Cy5/Cy7 emission ratio on addition of purified thrombin” value (thrombin [4]; cuvet spectrofluorometer) was 34 fold. The “increase in Cy5 emission on addition of purified thrombin” value (thrombin [4]; approx. 670 nm) was 8.8 fold and the “decrease in Cy7 re-emission on addition of purified thrombin” value (thrombin [4]; approx. 780 nm) was 3.8 fold.

With lepirudin [reference compound] the “effect on cleavage and ratio change of RACPPNleTPRSFL” value ([2]; lepirudin 0.5 mg/mouse immediately prior to probe injection) was “inhibited the cleavage and ratio change”.
